Data: PubChem BioAssay
Activity calls are given as the source filed them.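 How the source made its calls, unless noted: active means duplicate-averaged activation above buffer control mean plus 5 SD of those controls; inactive means the rest.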

Assays:
[1] = nonspecific flux increase, KCNQ1-free cells – parental CHO cells, counter-screen for KCNQ1 potentiator project (AID 493006); conditions: parental CHO-K1 cells, FluxOR thallium flux, at 10 µM; stronger effect = higher value;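 on activation: fluorescence ratio of max minus min over baseline after K+ and Tl+ depolarization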
Outline: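 Material: untransfected host CHO-K1 cells with FluxOR thallium dye. Timing: overnight 37 °C plating, 90 min RT dye, 20 min compound. Detection: kinetic FluxOR fluorescence, 10 s baseline, 110 s after stimulus. Read-out basis: max-minus-min fluorescence over baseline, percent of buffer-to-R-L3 span. Replicates: duplicate wells per compound, percent values averaged.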

[2] = biological target: Potassium voltage-gated channel subfamily KQT member 1 (Homo sapiens) (UniProt P51787); test: enhancement of KCNQ1 channel thallium flux – FluxOR thallium flux, CHO cells, duplicates, confirmation (AID 493007;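 active means potentiation averaged over duplicate wells exceeding buffer-only control mean by more than 3 SD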;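 on outcome: cells depolarized by a potassium plus thallium sulfate stimulus after compound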); conditions: KCNQ1 cell line, FluxOR thallium flux fluorescence, at 10 µM; stronger effect = higher value, % of reference activator effect, buffer zero
Sequence of Potassium voltage-gated channel subfamily KQT member 1 (Homo sapiens) (P51787 whole entry, looked up): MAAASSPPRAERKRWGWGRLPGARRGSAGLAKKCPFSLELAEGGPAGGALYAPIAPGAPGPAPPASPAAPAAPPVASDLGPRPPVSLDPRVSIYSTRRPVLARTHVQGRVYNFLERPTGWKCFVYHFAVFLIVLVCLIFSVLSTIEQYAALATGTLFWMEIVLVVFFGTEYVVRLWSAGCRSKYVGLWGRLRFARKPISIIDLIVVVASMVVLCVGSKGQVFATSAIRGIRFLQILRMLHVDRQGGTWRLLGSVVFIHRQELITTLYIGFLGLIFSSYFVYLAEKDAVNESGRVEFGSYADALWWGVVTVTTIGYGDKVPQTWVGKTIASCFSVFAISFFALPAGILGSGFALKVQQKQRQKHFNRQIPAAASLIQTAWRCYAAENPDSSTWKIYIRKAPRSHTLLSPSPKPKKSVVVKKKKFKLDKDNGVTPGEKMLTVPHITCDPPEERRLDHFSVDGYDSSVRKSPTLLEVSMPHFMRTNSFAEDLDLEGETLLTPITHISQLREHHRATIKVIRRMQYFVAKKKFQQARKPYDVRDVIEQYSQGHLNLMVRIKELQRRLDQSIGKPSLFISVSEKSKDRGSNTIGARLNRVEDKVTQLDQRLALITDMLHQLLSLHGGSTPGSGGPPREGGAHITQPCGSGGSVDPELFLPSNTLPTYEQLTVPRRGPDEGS
Outline: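 Test system – KCNQ1-expressing CHO cell line · Incubation – FluxOR dye loading 90 min, compound exposure 20 min, room temperature · Detection – FluxOR Tl+ flux fluorescence, 10 s baseline plus 110 s recording · Controls – buffer-only wells as 0% and R-L3 activator as 100%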

[3] = biological target: Potassium voltage-gated channel subfamily KQT member 2 (Rattus norvegicus) (UniProt O88943); test: KCNQ2 thallium flux enhancement – KCNQ2-CHO-K1 cells, selectivity assay for KCNQ1 potentiator project (AID 493009;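 active means mean duplicate potentiation above the buffer control mean plus 5 SD of buffer wells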;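 further: assay conditions were tuned for KCNQ1 rather than KCNQ2 modulators; signal is max minus min fluorescence divided by baseline after thallium stimulus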); conditions: FluxOR thallium flux fluorescence, at 10 µM; stronger effect = higher value, scaled: buffer 0, activator control 100
Sequence of Potassium voltage-gated channel subfamily KQT member 2 (Rattus norvegicus) (O88943 whole entry, looked up): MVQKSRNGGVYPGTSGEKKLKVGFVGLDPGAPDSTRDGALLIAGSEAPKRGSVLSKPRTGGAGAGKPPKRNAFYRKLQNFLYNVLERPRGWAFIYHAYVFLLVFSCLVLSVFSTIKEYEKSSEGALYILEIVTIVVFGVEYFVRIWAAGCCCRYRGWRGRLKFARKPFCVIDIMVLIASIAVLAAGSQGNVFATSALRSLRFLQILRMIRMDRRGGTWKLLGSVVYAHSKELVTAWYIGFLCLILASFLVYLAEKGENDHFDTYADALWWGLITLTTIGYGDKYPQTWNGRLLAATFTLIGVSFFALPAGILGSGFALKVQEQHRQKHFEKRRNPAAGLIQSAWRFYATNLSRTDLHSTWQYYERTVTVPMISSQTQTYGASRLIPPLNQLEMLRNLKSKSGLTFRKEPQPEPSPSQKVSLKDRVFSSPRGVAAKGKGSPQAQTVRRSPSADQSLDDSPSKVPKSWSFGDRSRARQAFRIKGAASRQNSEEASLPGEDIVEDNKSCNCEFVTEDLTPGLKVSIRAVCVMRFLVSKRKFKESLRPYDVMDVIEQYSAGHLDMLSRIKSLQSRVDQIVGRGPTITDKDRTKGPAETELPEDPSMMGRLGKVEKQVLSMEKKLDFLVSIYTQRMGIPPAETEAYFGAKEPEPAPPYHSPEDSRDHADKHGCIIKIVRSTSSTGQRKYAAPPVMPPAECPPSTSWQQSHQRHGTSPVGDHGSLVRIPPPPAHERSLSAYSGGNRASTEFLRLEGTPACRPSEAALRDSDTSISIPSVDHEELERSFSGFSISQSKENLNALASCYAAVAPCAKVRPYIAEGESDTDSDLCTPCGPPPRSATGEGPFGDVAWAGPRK

[4] = biological target: Potassium voltage-gated channel subfamily KQT member 1 (Homo sapiens) (UniProt P51787); test: KCNQ1 activators by electrophysiology – IonWorks patch clamp, KCNQ1-CHO cells, orthogonal assay for KCNQ1 potentiator project, confirmation (AID 493184;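 active means current rise at least 3 SD above the untreated control mean in each of two repeat wells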); conditions: automated patch clamp current, at 10 µM; stronger effect = higher value
Outline: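 Read-out: Percent current increase versus pre-compound level | Assay system: CHO cells carrying KCNQ1 | Measured by: Automated perforated-patch electrophysiology | Medium: External bath solution at pH 7.4 | Dosing: One dose, 10 µM final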

O=C(Nc1cc(=O)[nH]c(=O)[nH]1)c1cccc(Br)c1
outcome [1]: inactive | outcome [2]: inactive | outcome [3]: inactive | outcome [4]: inactive

O=C(COC(=O)C12CC3CC(CC(C3)C1)C2)NCCCc1ccccc1
outcome [1]: inactive | outcome [2]: inactive | outcome [3]: inactive | outcome [4]: inactive

Nc1cc(=O)[nH]c(SCC(=O)N2CCN(S(=O)(=O)c3ccc4ccccc4c3)CC2)n1
outcome [1]: inactive | outcome [2]: inactive | outcome [3]: inactive | outcome [4]: inactive

CC(=O)OCC(=O)[C@@]1(OC(C)=O)[C@@H](C)C[C@H]2[C@@H]3C[C@H](F)C4=CC(=O)C=C[C@]4(C)[C@@]3(F)[C@@H](O)C[C@@]21C
outcome [1]: inactive | outcome [2]: inactive | outcome [3]: inactive | outcome [4]: inactive

S=c1[nH]cnc2sc(-c3ccccc3)cc12
activation [1]: 520% (active) | potentiation [2]: 274% (active) | potentiation [3]: 586% (active) | outcome [4]: inactive

CCCS(=O)(=O)c1c(S(=O)(=O)CCC)c2ccc(C(N)=O)cn2c1C(=O)c1ccccc1
outcome [1]: inactive | outcome [2]: inactive | outcome [3]: inactive | outcome [4]: inactive

CCc1ccc2nc(NC(=O)c3cc(C)on3)sc2c1
activation [1]: 157% (active) | potentiation [2]: 55% (active) | potentiation [3]: 151% (active) | outcome [4]: inactive

Cc1cc(-c2csc3nc[nH]c(=S)c23)cc(C)c1C
activation [1]: 286% (active) | potentiation [2]: 255% (active) | potentiation [3]: 408% (active) | outcome [4]: inactive

O=C(CSc1nc2ccccc2[nH]1)N/N=C/c1ccncc1
outcome [1]: inactive | outcome [2]: inactive | outcome [3]: inactive | outcome [4]: inactive

Oc1[nH]c2c(Cl)cc(Cl)cc2c1N=NC(=S)NCC1CCCO1 (stereo not given)
activation [1]: 346% (active) | potentiation [2]: 277% (active) | potentiation [3]: 454% (active) | outcome [4]: inactive

Cn1ncc2c(O/N=C(\N)c3ccc(C(C)(C)C)cc3)ncnc21
outcome [1]: inactive | outcome [2]: inactive | outcome [3]: inactive | outcome [4]: inactive

Cc1nnc(C)n1/N=C/c1cc(Br)cc(Br)c1O
activation [1]: 145% (active) | outcome [2]: inactive | outcome [3]: inactive | outcome [4]: inactive

NNC(=O)c1sccc1OCc1ccc(Cl)cc1Cl
outcome [1]: inactive | outcome [2]: inactive | outcome [3]: inactive | outcome [4]: inactive

O=C(NC(=S)N1CCc2ccccc21)c1ccc(Br)o1
activation [1]: 400% (active) | potentiation [2]: 124% (active) | potentiation [3]: 440% (active) | outcome [4]: inactive

CCn1c(=S)[nH]c2scc(-c3cccs3)c2c1=O
activation [1]: 548% (active) | potentiation [2]: 246% (active) | potentiation [3]: 528% (active) | outcome [4]: inactive

CCOC(=O)c1ccc(Nc2nc(N3CCOCC3)nc(N3CCOCC3)n2)cc1
outcome [1]: inactive | outcome [2]: inactive | outcome [3]: inactive | outcome [4]: inactive

Fc1cccc(/C=N/Nc2ccc3ccccc3n2)c1
outcome [1]: inactive | outcome [2]: inactive | outcome [3]: inactive | outcome [4]: inactive

Cc1cccc(/C=C2/S/C(=N/N=C3\CC4CCC3(C)C4(C)C)NC2=O)c1 (stereo not given)
outcome [1]: inactive | potentiation [2]: 28% (active) | outcome [3]: inactive | outcome [4]: inactive

Cc1ccc(NC(=O)C(=O)NNC(=O)c2ccccc2C)cc1Cl
activation [1]: 304% (active) | potentiation [2]: 112% (active) | potentiation [3]: 400% (active) | outcome [4]: inactive

CC(C)(C)C1C/C(=C/c2ccccn2)C(=O)/C(=C/c2ccccn2)C1 (stereo not given)
outcome [1]: inactive | outcome [2]: inactive | outcome [3]: inactive | outcome [4]: inactive

COc1cc2c3nnc(-c4ccccc4)c-3cn(Cc3ccc(F)cc3)c2cc1OC
outcome [1]: inactive | outcome [2]: inactive | outcome [3]: inactive | outcome [4]: inactive

CCOC(=O)c1sc(C)nc1C1CCN(C(=O)OCC)CC1
outcome [1]: inactive | outcome [2]: inactive | outcome [3]: inactive | outcome [4]: inactive

NNc1nc2ccc(Cl)cc2s1
outcome [1]: inactive | outcome [2]: inactive | outcome [3]: inactive | outcome [4]: inactive

CCOC(=O)Cn1c(=N)n(CCOc2ccc(Br)cc2)c2ccccc21
outcome [1]: inactive | outcome [2]: inactive | outcome [3]: inactive | outcome [4]: inactive

O=c1oc2cc(OCCO)ccc2c2c1CCCC2
outcome [1]: inactive | outcome [2]: inactive | outcome [3]: inactive | outcome [4]: inactive

COc1ccc(CC(=O)c2ccccc2C(=O)O)cc1
outcome [1]: inactive | outcome [2]: inactive | outcome [3]: inactive | outcome [4]: inactive

COC(=O)c1sc(NC(=S)NC(=O)c2ccc(C)cc2)nc1C
activation [1]: 172% (active) | potentiation [2]: 50.5% (active) | potentiation [3]: 188% (active) | outcome [4]: inactive

Cc1cc(C=NCCO)c(C)n1-c1cc(Cl)ccc1Cl
outcome [1]: inactive | outcome [2]: inactive | outcome [3]: inactive | outcome [4]: inactive

COc1cccc(N(C(=O)Cn2nnc(-c3ccc(C)o3)n2)C(C(=O)NC2CCCC2)c2ccncc2)c1 (stereo not given)
outcome [1]: inactive | outcome [2]: inactive | outcome [3]: inactive | outcome [4]: inactive

CCC1(c2ccccc2)NC(=S)N(c2ccc(C)cc2)N1 (stereo not given)
activation [1]: 392% (active) | potentiation [2]: 198% (active) | potentiation [3]: 522% (active) | outcome [4]: inactive

CCCCOC(=O)c1ccc(NC(=S)NC(=O)c2c(Cl)cnn2CC)cc1
activation [1]: 208% (active) | potentiation [2]: 196% (active) | potentiation [3]: 298% (active) | outcome [4]: inactive

Oc1c(N=NC(=S)Nc2ccccc2F)c2ccccc2n1Cc1ccccc1
activation [1]: 143% (active) | potentiation [2]: 49% (active) | potentiation [3]: 183% (active) | outcome [4]: inactive

CCOc1ccc(C(=O)NC(=S)N(Cc2ccccc2)Cc2ccccc2)cc1
activation [1]: 395% (active) | potentiation [2]: 296% (active) | potentiation [3]: 522% (active) | outcome [4]: inactive

Cc1ccc(-c2nc3ccc(Cl)cc3c(=O)n2O)cc1
activation [1]: 558% (active) | potentiation [2]: 221% (active) | potentiation [3]: 523% (active) | outcome [4]: inactive

CC1CCCCN1S(=O)(=O)c1ccc(S(=O)(=O)N(CC(=O)Nc2ccccc2)Cc2cccs2)cc1 (stereo not given)
outcome [1]: inactive | outcome [2]: inactive | outcome [3]: inactive | outcome [4]: inactive

O=C(NCc1cccs1)C1CC(c2ccccc2O)=NO1 (stereo not given)
outcome [1]: inactive | outcome [2]: inactive | outcome [3]: inactive | outcome [4]: inactive

O=C(c1ccccc1NS(=O)(=O)c1ccc(Br)cc1)N1CCOCC1
activation [1]: 306% (active) | potentiation [2]: 112% (active) | potentiation [3]: 326% (active) | outcome [4]: inactive

O=c1c2ccccc2sn1-c1ccccc1
activation [1]: 180% (active) | potentiation [2]: 59% (active) | potentiation [3]: 148% (active) | outcome [4]: inactive

Cc1nc2ccccc2c(N)c1C(=O)/C=C/c1ccccc1
outcome [1]: inactive | outcome [2]: inactive | outcome [3]: inactive | outcome [4]: inactive

CSC(=S)N/N=C/c1ccc(Br)cc1
activation [1]: 172% (active) | potentiation [2]: 38% (active) | potentiation [3]: 179% (active) | outcome [4]: inactive

Cc1ccc2nc(SCC(=O)N3CCN(C(=O)c4ccco4)CC3)[nH]c2c1
outcome [1]: inactive | outcome [2]: inactive | outcome [3]: inactive | outcome [4]: inactive

CCn1c(CC(=O)Nc2ccccc2)nnc1SCC(=O)Nc1nncs1
outcome [1]: inactive | outcome [2]: inactive | outcome [3]: inactive | outcome [4]: inactive

CCc1ccc(OCC(=O)Nc2ccc(S(=O)(=O)N3CCOCC3)cc2)cc1
outcome [1]: inactive | outcome [2]: inactive | outcome [3]: inactive | outcome [4]: inactive

COc1ccc(-c2csc(NC(=S)NC(=O)c3ccco3)n2)cc1
activation [1]: 264% (active) | potentiation [2]: 80.5% (active) | potentiation [3]: 216% (active) | outcome [4]: inactive

COc1ccccc1NS(=O)(=O)c1cc(NC(=O)c2cnccn2)ccc1N1CCOCC1
activation [1]: 222% (active) | potentiation [2]: 54% (active) | potentiation [3]: 248% (active) | outcome [4]: inactive

Cc1ccc(S(=O)(=O)Nc2cc(C(F)(F)F)ccc2N2CCOCC2)c(C)c1
outcome [1]: inactive | outcome [2]: inactive | outcome [3]: inactive | outcome [4]: inactive

CCn1nnc2cc(C(=O)Nc3cc(S(C)(=O)=O)ccc3Cl)ccc21
outcome [1]: inactive | outcome [2]: inactive | outcome [3]: inactive | outcome [4]: inactive

Cc1sc2ncnc(SCC(=O)c3ccc(O)cc3O)c2c1C
activation [1]: 150% (active) | potentiation [2]: 20.5% (active) | potentiation [3]: 176% (active) | outcome [4]: inactive

Oc1ccc2ccccc2c1N=Nc1nccs1
activation [1]: 328% (active) | potentiation [2]: 258% (active) | potentiation [3]: 426% (active) | outcome [4]: inactive

O=C1OCCC1Sc1nc2ccccc2c(=O)n1Cc1ccc(F)cc1 (stereo not given)
activation [1]: 158% (active) | potentiation [2]: 44% (active) | potentiation [3]: 169% (active) | outcome [4]: inactive

Cc1ccc(C)c(SCC(=O)NC(=O)Nc2ccc3c(c2)OCCO3)c1
outcome [1]: inactive | outcome [2]: inactive | outcome [3]: inactive | outcome [4]: inactive

O=C(ONC1=NCCCCC1)c1ccc(Cl)cc1
outcome [1]: inactive | outcome [2]: inactive | outcome [3]: inactive | outcome [4]: inactive

Oc1[nH]c2ccc(Br)cc2c1N=NC(=S)Nc1ccc(F)cc1
outcome [1]: inactive | potentiation [2]: 43.5% (active) | potentiation [3]: 160% (active) | outcome [4]: inactive

CC1Cc2ccccc2N1C(=S)NC(=O)c1cccc(Br)c1 (stereo not given)
activation [1]: 726% (active) | potentiation [2]: 224% (active) | potentiation [3]: 576% (active) | outcome [4]: inactive

NC(=O)c1cccc(N=Cc2cc(Cl)cc(Cl)c2O)c1
activation [1]: 178% (active) | potentiation [2]: 25% (active) | potentiation [3]: 154% (active) | outcome [4]: inactive

CSC(=S)N/N=C(\C)c1ccccc1
activation [1]: 246% (active) | potentiation [2]: 50.5% (active) | potentiation [3]: 283% (active) | outcome [4]: inactive

Cc1ccc2c(c1)c(C)c(C)n2CC(O)CN1CCCCC1C (stereo not given)
outcome [1]: inactive | outcome [2]: inactive | outcome [3]: inactive | outcome [4]: inactive

CC1CCc2sc3nc(N4CCN(CCO)CC4)n4ncnc4c3c2C1 (stereo not given)
activation [1]: 510% (active) | potentiation [2]: 200% (active) | potentiation [3]: 500% (active) | outcome [4]: inactive

Cc1ccc(C)c(NS(=O)(=O)c2cc(C(=O)NCc3ccccn3)ccc2Cl)c1
outcome [1]: inactive | outcome [2]: inactive | outcome [3]: inactive | outcome [4]: inactive

Cc1cc(Br)ccc1OCC(=O)NNC(=O)C(=O)Nc1ccccc1
activation [1]: 406% (active) | potentiation [2]: 224% (active) | potentiation [3]: 478% (active) | outcome [4]: inactive
